Holding throughout (format): cell-based
Test [1] in a line: Inhibition of gamma-secretase-mediated cleavage of human APP Swedish and London mutation expressed in HEK293 cells assessed as reduction in amyloid beta42 production after 4 hrs by ECL technology.
Test [2] is described as follows: Inhibition of gamma-secretase-mediated cleavage of human APP Swedish and London mutation expressed in HEK293 cells assessed as reduction in amyloid beta40 production after 4 hrs by ECL technology. The essentials: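 HEK293 cells expressing human APP with Swedish and London mutations were given fresh medium and incubated with inhibitor for 4 h. Ab40 was measured in 10 microliters of conditioned medium by ECL. Values are means of n = 2.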

Test [3] is described as follows: Inhibition of gamma-secretase-mediated cleavage of human APP Swedish and London mutation expressed in HEK293 cell membrane.

Structures are written as SMILES.

Broadly, the IC50 is the concentration that gives 50% inhibition. Turning to `NS(=O)(=O)NC[C@@H]1CCC[C@@]2(S(=O)(=O)c3ccc(C(F)(F)F)cc3)c3c(F)ccc(F)c3OC[C@@H]12`, the IC50 in test [1] came to 4 nM; in test [2], 6 nM; in test [3] it was 18.7 nM.
The compound `O=S1(=O)NCCN1C[C@@H]1CCC[C@@]2(S(=O)(=O)c3ccc(C(F)(F)F)cc3)c3c(F)ccc(F)c3OC[C@@H]12` came in with an IC50 in test [3] of 37.7 nM.
For the compound `CCN(C[C@@H]1CCC[C@@]2(S(=O)(=O)c3ccc(Cl)cc3)c3c(F)ccc(F)c3OC[C@@H]12)S(C)(=O)=O`, the IC50 in test [1] amounted to 5 nM; in test [2], 12 nM; in test [3], 5.5 nM.
Taken in the same sequence, the figures for `O=S(=O)(CC(F)(F)F)NC[C@@H]1CCC[C@@]2(S(=O)(=O)c3ccc(C(F)(F)F)cc3)c3c(F)ccc(F)c3OC[C@@H]12` were 8 nM, 22.7 nM and 25 nM.
Taken in the same sequence, the figures for `O=S1(=O)CCCN1C[C@@H]1CCC[C@@]2(S(=O)(=O)c3ccc(C(F)(F)F)cc3)c3c(F)ccc(F)c3OC[C@@H]12` were 25 nM, 72 nM and 90 nM.
Taken in the same sequence, the figures for `O=S(=O)(NC[C@@H]1CCC[C@@]2(S(=O)(=O)c3ccc(Cl)cc3)c3c(F)ccc(F)c3OC[C@@H]12)N1CCOCC1` were 3 nM, 6 nM and 3.4 nM.
`O=S(=O)(NC[C@@H]1CCC[C@@]2(S(=O)(=O)c3ccc(Cl)cc3)c3c(F)ccc(F)c3OC[C@@H]12)N1CCCC1`: the IC50 turned out to be 3 nM in test [1], 5 nM in test [2] and 3.3 nM in test [3].
As for `CS(=O)(=O)N(C[C@@H]1CCC[C@@]2(S(=O)(=O)c3ccc(C(F)(F)F)cc3)c3c(F)ccc(F)c3OC[C@@H]12)C1CC1`, the IC50 in test [1] stood at 6 nM; in test [2], 9 nM; in test [3] it was 5.8 nM.
Taken in the same sequence, the figures for `CS(=O)(=O)N(C[C@@H]1CCC[C@@]2(S(=O)(=O)c3ccc(Cl)cc3)c3c(F)ccc(F)c3OC[C@@H]12)C1CC1` were 4 nM, 6 nM and 3.3 nM.
The like results for `O=S(=O)(NC[C@@H]1CCC[C@@]2(S(=O)(=O)c3ccc(Cl)cc3)c3c(F)ccc(F)c3OC[C@@H]12)c1cccs1` were, in that order, 18 nM, 45 nM and 16.7 nM.
Taken in the same sequence, the figures for `CCN(C[C@@H]1CCC[C@@]2(S(=O)(=O)c3ccc(C(F)(F)F)cc3)c3c(F)ccc(F)c3OC[C@@H]12)S(=O)(=O)C(F)(F)F` were 21 nM, 42 nM and 97 nM.
For `CCN(C[C@@H]1CCC[C@@]2(S(=O)(=O)c3ccc(Cl)cc3)c3c(F)ccc(F)c3OC[C@@H]12)S(=O)(=O)CC`, the values for the IC50 in test [1], in test [2] and in test [3] were 7 nM, 15 nM and 16 nM, respectively.
Taken in the same sequence, the figures for `CCCS(=O)(=O)NC[C@@H]1CCC[C@@]2(S(=O)(=O)c3ccc(Cl)cc3)c3c(F)ccc(F)c3OC[C@@H]12` were 6 nM, 12 nM and 5.5 nM.
With `O=S(=O)(NC[C@@H]1CCC[C@@]2(S(=O)(=O)c3ccc(Cl)cc3)c3c(F)ccc(F)c3OC[C@@H]12)C1CCCCC1`, the IC50 in test [1] turned out to be 20 nM; in test [2] it was 60 nM; in test [3] it was 55 nM.
Taken in the same sequence, the figures for `CS(=O)(=O)NC[C@@H]1CCC[C@@]2(S(=O)(=O)c3ccc(Cl)cc3)c3c(F)ccc(F)c3OC[C@@H]12` were 2 nM, 2 nM and 2.5 nM.
The like results for `CC(C)S(=O)(=O)NC[C@@H]1CCC[C@@]2(S(=O)(=O)c3ccc(Cl)cc3)c3c(F)ccc(F)c3OC[C@@H]12` were, in that order, 5 nM, 12 nM and 5.2 nM.
As to `CCOC(=O)CCS(=O)(=O)NC[C@@H]1CCC[C@@]2(S(=O)(=O)c3ccc(Cl)cc3)c3c(F)ccc(F)c3OC[C@@H]12`, the IC50 is 3 nM in test [1], 4 nM in test [2] and 2 nM in test [3].
The like results for `O=S(=O)(NC[C@@H]1CCC[C@@]2(S(=O)(=O)c3ccc(Cl)cc3)c3c(F)ccc(F)c3OC[C@@H]12)C1CC1` were, in that order, 4 nM, 4 nM and 3.1 nM.
The like results for `CN1CCN(C[C@@H]2CCC[C@@]3(S(=O)(=O)c4ccc(C(F)(F)F)cc4)c4c(F)ccc(F)c4OC[C@@H]23)S1(=O)=O` were, in that order, 13 nM, 23 nM and 68 nM.
`CCS(=O)(=O)NC[C@@H]1CCC[C@@]2(S(=O)(=O)c3ccc(Cl)cc3)c3c(F)ccc(F)c3OC[C@@H]12`: the IC50 in test [1] amounted to 2 nM; in test [2] it was 4 nM; in test [3], 1.6 nM.
In the case of `CCS(=O)(=O)NC[C@@H]1CCC[C@@]2(S(=O)(=O)c3ccc(C(F)(F)F)cc3)c3c(F)ccc(F)c3OC[C@@H]12`, the IC50 in test [1] was 1.6 nM; in test [2], 5.5 nM; in test [3], 20 nM.
Take `CN(C)S(=O)(=O)NC[C@@H]1CCC[C@@]2(S(=O)(=O)c3ccc(C(F)(F)F)cc3)c3c(F)ccc(F)c3OC[C@@H]12`: the 50% inhibitory concentration (IC50) came out at 5.4 nM in test [1], 12.7 nM in test [2] and 6.8 nM in test [3].
In the case of `CCN(C[C@@H]1CCC[C@@]2(S(=O)(=O)c3ccc(Cl)cc3)c3c(F)ccc(F)c3OC[C@@H]12)S(=O)(=O)C1CC1`, the figures for the half-maximal inhibitory concentration (IC50) in test [1], in test [2] and in test [3] were 9 nM, 25 nM and 20.5 nM, respectively.
The like results for `O=S(=O)(NC[C@@H]1CCC[C@@]2(S(=O)(=O)c3ccc(Cl)cc3)c3c(F)ccc(F)c3OC[C@@H]12)N1CCCCC1` were, in that order, 11 nM, 19 nM and 6 nM.
On to `CCN(C[C@@H]1CCC[C@@]2(S(=O)(=O)c3ccc(C(F)(F)F)cc3)c3c(F)ccc(F)c3OC[C@@H]12)S(C)(=O)=O`, for which the half-maximal inhibitory concentration (IC50) in test [1] is 7.4 nM; in test [2] it was 18.5 nM; in test [3], 34 nM.
On to `CCCCS(=O)(=O)NC[C@@H]1CCC[C@@]2(S(=O)(=O)c3ccc(Cl)cc3)c3c(F)ccc(F)c3OC[C@@H]12`, for which the IC50 was found to be 13 nM in test [1], 29 nM in test [2] and 13 nM in test [3].
In the case of `O=S(=O)(N(C[C@@H]1CCC[C@@]2(S(=O)(=O)c3ccc(Cl)cc3)c3c(F)ccc(F)c3OC[C@@H]12)C1CC1)C(F)(F)F`, the half-maximal inhibitory concentration (IC50) was 9 nM in test [1], 21 nM in test [2] and 15 nM in test [3].
Take `O=S1(=O)CCCCN1C[C@@H]1CCC[C@@]2(S(=O)(=O)c3ccc(C(F)(F)F)cc3)c3c(F)ccc(F)c3OC[C@@H]12`: in test [3], 122 nM corresponded to half-maximal inhibition (IC50).
On to `O=S(=O)(CC(F)(F)F)NC[C@@H]1CCC[C@@]2(S(=O)(=O)c3ccc(Cl)cc3)c3c(F)ccc(F)c3OC[C@@H]12`, for which the figures for the concentration for half-maximal inhibition (IC50) in test [1], in test [2] and in test [3] were 4 nM, 16 nM and 7.8 nM, respectively.
In the case of `O=S(=O)(NC[C@@H]1CCC[C@@]2(S(=O)(=O)c3ccc(Cl)cc3)c3c(F)ccc(F)c3OC[C@@H]12)c1c(F)cccc1F`, the IC50 is 17 nM in test [1], 32 nM in test [2] and 13 nM in test [3].
The like results for `O=S(=O)(NC[C@@H]1CCC[C@@]2(S(=O)(=O)c3ccc(Cl)cc3)c3c(F)ccc(F)c3OC[C@@H]12)c1ccccc1` were, in that order, 46 nM, 128 nM and 61 nM.
The like results for `O=S(=O)(NC[C@@H]1CCC[C@@]2(S(=O)(=O)c3ccc(C(F)(F)F)cc3)c3c(F)ccc(F)c3OC[C@@H]12)C1CC1` were, in that order, 6.3 nM, 17.5 nM and 19.7 nM.
Turning to `NS(=O)(=O)NC[C@@H]1CCC[C@@]2(S(=O)(=O)c3ccc(Cl)cc3)c3c(F)ccc(F)c3OC[C@@H]12`, the IC50 in test [1] is 1 nM; in test [2] it was 1 nM; in test [3] it was 2 nM.
As to `CN(C)S(=O)(=O)NC[C@@H]1CCC[C@@]2(S(=O)(=O)c3ccc(Cl)cc3)c3c(F)ccc(F)c3OC[C@@H]12`, the IC50 in test [1] is 1 nM; in test [2] it was 2 nM; in test [3], 2.7 nM.
The like results for `O=S(=O)(N(C[C@@H]1CCC[C@@]2(S(=O)(=O)c3ccc(C(F)(F)F)cc3)c3c(F)ccc(F)c3OC[C@@H]12)C1CC1)C(F)(F)F` were, in that order, 14.2 nM, 15.3 nM and 35.3 nM.
Taken in the same sequence, the figures for `CCS(=O)(=O)N(C[C@@H]1CCC[C@@]2(S(=O)(=O)c3ccc(C(F)(F)F)cc3)c3c(F)ccc(F)c3OC[C@@H]12)C1CC1` were 14.2 nM, 29.5 nM and 28 nM.
Taken in the same sequence, the figures for `CCN(C[C@@H]1CCC[C@@]2(S(=O)(=O)c3ccc(C(F)(F)F)cc3)c3c(F)ccc(F)c3OC[C@@H]12)S(=O)(=O)C1CC1` were 21 nM, 46.7 nM and 83 nM.
With `CCN(CC)S(=O)(=O)NC[C@@H]1CCC[C@@]2(S(=O)(=O)c3ccc(Cl)cc3)c3c(F)ccc(F)c3OC[C@@H]12`, the IC50 in test [1] stood at 3 nM; in test [2], 6 nM; in test [3], 9 nM.

The values above are taken from ChEMBL document CHEMBL1158621, “Tricyclic sulfones as orally active gamma-secretase inhibitors: synthesis and structure-activity relationship studies” (Bioorg Med Chem Lett, 2010).
